13 compounds from ChEMBL document CHEMBL1121581, “4-Piperazinyl-10H-thieno[2,3-b][1,5]benzodiazepines as potential neuroleptics” (J Med Chem, 1980) can be followed below.

One series concerns Mus musculus. Put plainly: Hypothermia in mice after peroral administration. Type of series: functional.
Series [1] in a line: Lethal dose in mice after perorla administration. Type of series: toxicity, organism-based. The settings on record: mouse, in vivo, po.
Series [2] concerns Rattus norvegicus. Briefly: Compound was assessed for its ability to produce catalepsy in rats; Dose administered perorally is 12 mg/kg; Group score is 8-15. Type of series: functional. The conditions noted are these: route oral. In outline: (§1)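 Groups of eight Lilly Wistar rats (180–190 g) were dosed orally, then checked at 0.5, 1, 1.5, 2, 3, 4 and 5 h. Front paws were placed on a 1.5-cm rod 7 cm above the table, and hold time was recorded up to 20 min. Each rat was scored 0–5 and its maximum scores were summed per group (maximum 40), then graded 0–4.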

For series [3], the system named is Rattus norvegicus. Briefly: Compound was assessed for its ability to block a conditioned avoidance response; Dose administered perorally is 6 mg/kg; 51-75%block. Type of series: functional. The conditions noted are these: route oral. In outline:
(§2)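 Lilly Wistar rats (120–130 g) trained in a shuttle box to cross on a 5-s buzzer, with mild shock if no response within 1 s of buzzer end. Only rats with a high conditioned response were used. Groups of five were dosed orally 1 h 50 min before the session, then habituated 10 min and tested 20 min. Shocks were scored as % of stimuli and graded 0–5.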

The test system of series [4] is Rattus norvegicus. Briefly: Compound was assessed for its ability to produce catalepsy in rats; Dose administered perorally is 8 mg/kg; Group score is 4-7. Type of series: functional. The settings on record: route oral. In a few lines:
as §1

The test system of series [5] is Rattus norvegicus. Put plainly: Compound was assessed for its ability to block a conditioned avoidance response; Dose administered perorally is 8 mg/kg; 31-50%block. Type of series: functional. The conditions noted are these: route oral. In a few lines: as §2
Series [6] concerns Rattus norvegicus. Briefly: Compound was assessed for its ability to produce catalepsy in rats; Dose administered perorally is 25 mg/kg; Group score is 8-15. Type of series: functional. The conditions noted are these: route oral. In outline: as §1
For series [7], the system named is Rattus norvegicus. Put plainly: Compound was assessed for its ability to block a conditioned avoidance response; Dose administered perorally is 40 mg/kg; 26-30%block. The conditions noted are these: route oral. Type of series: functional. In outline:
as §2

Series [8] concerns Rattus norvegicus. Put plainly: Compound was assessed for its ability to produce catalepsy in rats; Dose administered perorally is 50 mg/kg; Group score is 8-15. Type of series: functional. The conditions noted are these: route oral. In a few lines:
as §1

Series [9] relates to Rattus norvegicus. Briefly: Compound was assessed for its ability to block a conditioned avoidance response; Dose administered perorally is 20 mg/kg; no significant effect (0-25%block). Type of series: functional. The conditions noted are these: route oral. In a few lines: as §2
The test system of series [10] is Rattus norvegicus. Briefly: Compound was assessed for its ability to block a conditioned avoidance response; Dose administered perorally is 20 mg/kg; 76-99%block. Type of series: functional. The settings on record: route oral. In outline: as §2
Series [11] has as its system Rattus norvegicus. Put plainly: Compound was assessed for its ability to produce catalepsy in rats; Dose administered perorally is 20 mg/kg; Group score is 8-15. Type of series: functional. The conditions noted are these: route oral. In outline: as §1
The subject of series [12] is Rattus norvegicus. Briefly: Compound was assessed for its ability to produce catalepsy in rats; Dose administered perorally is 60 mg/kg; Group score is 8-15. Type of series: functional. The conditions noted are these: route oral. In outline:
as §1

For series [13], the system named is Rattus norvegicus. Put plainly: Compound was assessed for its ability to produce catalepsy in rats; Dose administered subcutaneously is 30 mg/kg; Group score is 4-7. Type of series: functional. The conditions noted are these: route subcutaneous.
The test system of series [14] is Rattus norvegicus. Put plainly: Compound was assessed for its ability to block a conditioned avoidance response; Dose administered intraperitoneally is 20 mg/kg; 26-30%block. The settings on record: route intraperitoneal. Type of series: functional. In outline: (§3)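 Shuttle-box conditioned avoidance in Lilly Wistar rats (120–130 g) pretrained to a 5-s buzzer with mild shock after a 1-s failure to respond. Groups of five had 10-min habituation and a 20-min test. Block was taken as shocks received as % of buzzer presentations and graded 0–5. Maximum dose was half the rotarod-disruption ED₅₀.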

Series [15] has as its system Rattus norvegicus. Briefly: Compound was assessed for its ability to block a conditioned avoidance response; Dose administered perorally is 10 mg/kg; 51-75%block. Type of series: functional. The conditions noted are these: route oral. In outline: as §2
Series [16] deals with Rattus norvegicus. Briefly: Compound was assessed for its ability to produce catalepsy in rats; Dose administered perorally is 25 mg/kg; Group score is 16-30. Type of series: functional. The settings on record: route oral. In outline:
as §1

Series [17] concerns Rattus norvegicus. Put plainly: Compound was assessed for its ability to block a conditioned avoidance response; Dose administered perorally is 10 mg/kg; 31-50%block. Type of series: functional. The settings on record: route oral. In a few lines:
as §2

Series [18] relates to Rattus norvegicus. Put plainly: Compound was assessed for its ability to produce catalepsy in rats; Dose administered perorally is 12.5 mg/kg; Group score is 8-15. The conditions noted are these: route oral. Type of series: functional. In a few lines:
as §1

In series [19] the test system is Rattus norvegicus. Briefly: Compound was assessed for its ability to block a conditioned avoidance response; Dose administered intraperitoneally is 40 mg/kg; 26-30%block. Type of series: functional. The settings on record: route intraperitoneal. In outline:
as §3

Series [20] concerns Rattus norvegicus. Put plainly: Compound was assessed for its ability to block a conditioned avoidance response; Dose administered intraperitoneally is 50 mg/kg; 26-30%block. Type of series: functional. The conditions noted are these: route intraperitoneal. In outline:
as §3

Series [21] deals with Rattus norvegicus. Briefly: Compound was assessed for its ability to block a conditioned avoidance response; Dose administered perorally is 30 mg/kg; Complete block of conditioned & unconditioned response. Type of series: functional. The settings on record: route oral. In a few lines:
as §2

For series [22], the system named is Rattus norvegicus. Put plainly: Compound was assessed for its ability to produce catalepsy in rats; Dose administered perorally is 16 mg/kg; Group score is 4-7. Type of series: functional. The settings on record: route oral. In outline: as §1

`CCc1cc2c(s1)Nc1ccc(F)cc1N=C2N1CCN(C)CC1` displayed an EDmin in the series on Mus musculus of 6.25 mg/kg. Besides, the LD50 in [1] was > 200 mg/kg. The Activity with Rattus norvegicus [2] was found to be 2; in the series on Rattus norvegicus [3], 3.

Regarding `CCc1cc2c(s1)Nc1ccc(Cl)cc1N=C2N1CCN(C)CC1`, the EDmin in the series with Mus musculus was 6.25 mg/kg. The compound further gave an LD50 in series [1] of 50 mg/kg. The Activity was found to be 1 in the series on Rattus norvegicus [4] and 2 with Rattus norvegicus [5].

For the compound `CCc1cc2c(s1)Nc1ccc(F)cc1N=C2N1CCN(Cc2ccccc2)CC1`, the EDmin with Mus musculus was 200 mg/kg. Also, the LD50 in series [1] was > 400 mg/kg. In addition, the results for the Activity in the series on Rattus norvegicus [6] and in the series on Rattus norvegicus [7] were 2 and 1, respectively.

With `CC(=O)c1cc2c(s1)Nc1ccc(F)cc1N=C2N1CCN(C)CC1`, the EDmin with Mus musculus is 12.5 mg/kg. The LD50 in series [1] came to 200 mg/kg. Also, the Activity in the series on Rattus norvegicus [8] is given as 2; in the series on Rattus norvegicus [9] it was 0.

With `CCc1cc2c(s1)Nc1ccccc1N=C2N1CCN(CCO)CC1`, the EDmin in the series with Mus musculus is 25 mg/kg. Moreover, the LD50 in [1] was > 400 mg/kg. Besides, the Activity in the series with Rattus norvegicus [10] is 4; in the series on Rattus norvegicus [11] it was 2.

Compound `CCc1cc2c(s1)Nc1ccc(F)cc1N=C2N1CCNCC1` displayed an EDmin with Mus musculus of 100 mg/kg. Further, in series [1], the LD50 is > 800 mg/kg. The Activity in the series on Rattus norvegicus [12] was found to be 2; with Rattus norvegicus [13], 1; in the series on Rattus norvegicus [14] it was 1.

Compound `CCc1cc2c(s1)Nc1cc(F)c(F)cc1N=C2N1CCN(C)CC1` had an EDmin in the series with Mus musculus of 6.25 mg/kg. Moreover, the LD50 in [1] was 300 mg/kg. Also, the Activity in the series on Rattus norvegicus [15] and in the series on Rattus norvegicus [16] was 3 each time.

For `CCc1cc2c(s1)Nc1ccc(F)cc1N=C2N1CCN(CCCO)CC1`, in the series on Mus musculus, the EDmin came to 25 mg/kg. This compound returned an LD50 in series [1] of 400 mg/kg. Also, the Activity in the series with Rattus norvegicus [17] and in the series on Rattus norvegicus [18] was 2 throughout.

`CCc1cc2c(s1)Nc1ccc(F)cc1N=C2NCCN(C)C` returned an EDmin with Mus musculus of 200 mg/kg. In [1], the LD50 amounted to 400 mg/kg. Also, in the series on Rattus norvegicus [19], the Activity is given as 1.

Regarding `CCc1cc2c(s1)Nc1ccc(F)cc1N=C2NCCCN(C)C`, in the series on Mus musculus, the EDmin is >400 mg/kg. The LD50 in series [1] is > 800 mg/kg. This compound came in with an Activity in the series on Rattus norvegicus [20] of 1.

In the series with Mus musculus, `CCc1cc2c(s1)Nc1ccc(F)cc1N=C2N1CCN(C)CC1.O=C(O)/C=C\C(=O)O` came in with an EDmin of 6.25 mg/kg. In addition, the LD50 in series [1] worked out at 200 mg/kg. Further, the Activity in the series with Rattus norvegicus [4] amounted to 1; with Rattus norvegicus [5] it was 2.

As to `CN1CCN(C2=Nc3cc(F)ccc3Nc3sccc32)CC1`, in the series on Mus musculus, the EDmin was found to be 25 mg/kg. Besides, the LD50 in series [1] was > 200 mg/kg. In addition, in the series on Rattus norvegicus [21], the Activity came out at 5.

Compound `CCc1cc2c(s1)Nc1ccccc1N=C2N1CCN(C)CC1` showed an EDmin in the series with Mus musculus of 25 mg/kg. The compound further displayed an LD50 in series [1] of 150 mg/kg. For the same compound, the Activity in the series on Rattus norvegicus [17] turned out to be 2; with Rattus norvegicus [22], 1.
